According to BindingDB's records for doi:10.1016/j.bmcl.2019.08.010 (Stanford University, 2019):

Target: T1, Uridine-cytidine kinase 2 (Homo sapiens, UniProt Q9BZX2)
T1 sequence (Q9BZX2 whole entry): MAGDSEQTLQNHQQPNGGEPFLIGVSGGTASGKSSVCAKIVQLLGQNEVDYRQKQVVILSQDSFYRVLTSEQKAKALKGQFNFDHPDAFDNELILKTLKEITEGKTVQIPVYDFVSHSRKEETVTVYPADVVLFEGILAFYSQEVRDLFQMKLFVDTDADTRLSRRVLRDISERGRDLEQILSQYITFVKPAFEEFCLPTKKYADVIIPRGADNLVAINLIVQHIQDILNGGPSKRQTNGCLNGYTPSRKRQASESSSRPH
Assay: Inhibition of C-terminally His6-tagged human UCK2 expressed in Escherichia coli BL21(DE3) cells incubated for 15 mins before ATP addition and measured after 60 mins by ADP-Glo kinase assay
In short: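 His6-tagged UCK2 (C-terminal tag), purified by Ni-NTA then ion exchange; UCK2 phosphorylates uridine with ATP and ADP-Glo measures the ADP formed, after depleting leftover ATP, as luciferase luminescence. Run in 1536-well format with 0.5 mg/mL BSA, DMSO up to 3%. Primary screen at 33 μM with hit cut-off of 3 SD of the negative control. Confirmation used 8 half-log concentrations, 0.05–167 µM.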

- IC50: 137 µM
SMILES: Cc1ccccc1NC(=O)CSCn1[nH]nc2c(=O)nc(Cc3ccc(F)cc3)nc1-2
